Experimental data pooled from the literature.
Each line is one published result; the experiments were not run side by side.
Sample: plasma

SMILES | species | route | dose | notes | Tmax [min]
N#C[C@@]12C[C@@H]1[C@@H](n1cnc3c(N[C@@H](C4CCC4)C4CC4)nc(I)nc31)[C@H](O)[C@@H]2O | male Wistar rat | oral | 3 mg/kg | – | 120
CC(=Nc1ccc(N=Cc2cnccn2)cc1)N(C)C | male Sprague-Dawley rat | oral | 200 mg/kg | single dose | ≤ 5
O=C1CC[C@H](N2Cc3cc(N4CCN(CC5CCN(c6ccc([C@@H]7c8ccc(O)cc8CC[C@@H]7c7ccccc7)cc6)CC5)CC4)ccc3C2=O)C(=O)N1 | male Sprague-Dawley rat | oral | 20 mg/kg | fasted | 200
Nc1ccc(/C=C/C(=O)NCc2cc3cc(-c4ccc(C(=O)N5CCC(F)(F)CC5)cc4)cc(-c4ccc(F)cc4)c3o2)cn1 | rat | oral | 3 mg/kg | – | 240
CN1Cc2c(N)cccc2C(=O)N1C1CCC(=O)NC1=O (centres unmarked) | male Sprague-Dawley rat | oral | 3 mg/kg | – | ~18
C[C@H]1[C@@H](O)O[C@@H]2O[C@@]3(C)CC[C@H]4[C@H](C)CC[C@@H]1[C@@]24OO3 | Sprague-Dawley rat | oral | 10 mg/kg | – | 27
O=c1cc(-c2ccc(O)c(O)c2)oc2cc(O)cc(O)c12 | male Sprague-Dawley rat | oral | 30 mg/kg | – | 30
Cc1c(C(=O)O)ccc2c3n(nc12)[C@@H]1[C@H](C3)N(CC2CC2)[C@@]2(C(=O)Nc3cc(Cl)ccc32)[C@H]1c1cccc(Cl)c1F | male rat | oral | 2 mg/kg | – | 78
CC1(CN)CCN(c2cnc3c(Sc4ccncc4Cl)n[nH]c3n2)CC1 | male Sprague-Dawley rat | oral | 10 mg/kg | – | 4.98
O=C(C=Cc1ccccc1)Nc1cc(-c2ccnc(N3CCC(O)CC3)c2)ccn1 | female Sprague-Dawley rat | oral | 50 mg/kg | – | 30
CC(=O)CC(=O)C1CC(C)C(=O)C1=O (centres unmarked) | male Sprague-Dawley rat | intravenous | 20 mg/kg | – | 6.6
